Measured values pooled from the literature.
Protocols differ between the studies behind these lines.
RORC: Nuclear receptor ROR-gamma (RORC, Homo sapiens, UniProt P51449)
Chymotrypsinogen A: Chymotrypsinogen A (Bos taurus, UniProt P00766)
Toll-like receptor 1/2: Toll-like receptor 1/2 (Homo sapiens, UniProt O60603+Q15399)

Cc1cccc(C)c1COc1ccc2c(c1)N(S(=O)(=O)c1cccc(C(F)(F)F)c1)CC2 — IC50 (RORC; ligand displacement, radioligand): 230 nM
CCCC[C@H](NC(=O)[C@H](CCC(N)=O)NC(=O)[C@H](CO)NC(=O)[C@H](Cc1ccccc1)NC(=O)CCCCCN)C(=O)N[C@@H](CCCBr)B1O[C@@H]2C[C@@H]3C[C@@H](C3(C)C)[C@]2(C)O1 — Ki (Chymotrypsinogen A; enzyme activity, inhibitor, fluorescence): 496 nM
OC[C@@H]1[C@@H](O)[C@H](O)[C@@H](O)[C@@H]2O[C@H]12 — IC50 (Beta-glucosidase (GBA2, Homo sapiens, UniProt Q9HCG7); enzyme activity, inhibitor; pH 6, lysate): 1160 nM
Cc1cnc(-c2ccc(-c3ccc(NC(=O)Nc4c(F)cc(F)cc4F)cc3F)c3c2C(=O)NC3)[nH]1 — Kd (Tyrosine-protein kinase Fer (FER, Homo sapiens, UniProt P16591); binding, competition with immobilised ligand): 14 nM
Cc1cc(Nc2cc3ncccc3c(N[C@@H]3C[C@H]4CC[C@@H](C3)N4CCC#N)n2)n[nH]1 — Kd (Cyclin-dependent kinase 4, with cyclin D1 (CDK4, Homo sapiens, UniProt P11802); binding, competition with immobilised ligand): 150 nM
CNc1ccc(C(F)(F)F)cc1-n1cnc(-c2ccc(C(F)(F)F)cc2)c1 — EC50 (Toll-like receptor 1/2; reporter gene, agonist): 240 nM
CCOCc1nc(O)c(-c2nnc(Cc3ccc(Cl)cn3)o2)c(O)c1-c1c(OC)cccc1OC — EC50 (Apelin receptor (Aplnr, Mus musculus, UniProt Q9WV08); cAMP, agonist): 0.03 nM
CNc1ccc([N+](=O)[O-])cc1-n1cnc(-c2ccc(-c3ccccc3)cc2)c1 — EC50 (Toll-like receptor 1/2; reporter gene, agonist): 84.7 nM
O=C(CCn1cc(CN2CCN(c3cc4c(cc3F)c(=O)c(C(=O)O)cn4C3CC3)CC2)nn1)Nc1ccc(S[C@@H]2O[C@H](CO)[C@H](O)[C@H](O)[C@H]2O)cc1 — Ki (PA-I galactophilic lectin (lecA, Pseudomonas aeruginosa, UniProt Q05097); ligand displacement, FP): 4290 nM
CCCC[C@H](NC(=O)[C@H](CCC(N)=O)NC(=O)[C@H](CO)NC(=O)[C@H](Cc1ccccc1)NC(=O)CCCCCNC(=O)c1ccc(I)cc1)C(=O)N[C@@H](CCCBr)B(O)O — Ki (Chymotrypsinogen A; enzyme activity, inhibitor, fluorescence): 653 nM
O=S(=O)(c1cccc(C(F)(F)F)c1)N1CCc2ccc(OCc3c(Cl)ccnc3Cl)cc21 — IC50 (RORC; ligand displacement, radioligand): 78 nM
CNc1ccc([N+](=O)[O-])cc1-n1cnc(-c2ccc(C(C)(C)C)cc2)c1 — EC50 (Toll-like receptor 1/2; reporter gene, agonist): 150 nM
CCCC[C@H](NC(=O)[C@H](CCCCN)NC(=O)[C@H](CO)NC(=O)[C@H](CO)NC(=O)OCc1ccccc1)C(=O)N[C@@H](Cc1ccccc1)B(O)O — Ki (Chymotrypsinogen A; enzyme activity, inhibitor, fluorescence): 18.1 nM
CCCCc1ccc(-c2cn(-c3cc([N+](=O)[O-])ccc3NC)cn2)cc1 — EC50 (Toll-like receptor 1/2; reporter gene, agonist): 230 nM
CC(C)C[C@H](NC(=O)[C@H](Cc1ccccc1)NC(=O)[C@@H](N)Cc1ccc(O)cc1)C(=O)N[C@@H](Cc1ccccc1)C(=O)N[C@@H](CCCNC(=N)N)C(=O)N1CCC[C@H]1C(=O)N[C@@H](CCCNC(=N)N)C(=O)N[C@@H](CC(N)=O)C(N)=O — EC50 (Neuromedin-U receptor 1 (Mus musculus, UniProt O55040); β-arrestin recruitment, agonist): 11.5 nM
CCNc1ccc([N+](=O)[O-])cc1-n1cnc(-c2ccc([N+](=O)[O-])cc2)c1 — EC50 (Toll-like receptor 1/2; reporter gene, agonist): > 100000 nM
O=S(=O)(c1cccc(Cl)c1)N1CCc2ccc(OCc3c(F)cccc3Cl)cc21 — IC50 (RORC; ligand displacement, radioligand): 370 nM
Cc1cc2nc3c(=O)[nH]c(=O)nc-3n(C[C@H](O)[C@H](O)[C@H](O)COP(=O)(O)OP(=O)(O)OC[C@H]3O[C@@H](n4cnc5c(N)ncnc54)[C@H](O)[C@@H]3O)c2cc1C — Kd (Pumilio homolog 2 (Homo sapiens, UniProt Q8TB72); binding; lysate): 15 nM
CNc1ccc([N+](=O)[O-])cc1-n1cnc(-c2ccc3ccccc3c2)c1 — EC50 (Toll-like receptor 1/2; reporter gene, agonist): 420 nM
COc1c(Cl)cccc1COc1ccc2c(c1)N(S(=O)(=O)c1cccc(C(F)(F)F)c1)CC2 — IC50 (RORC; ligand displacement, radioligand): 440 nM
